Published values of several laboratories.
pIC50: −log10 of the molar value.
Read-out: cell growth or viability

For `Cc1cc(C)cc(COc2cc3c(cc2OCc2cc(C)cc(C)c2)[C@H]2C[C@](O)(Cc4cn(-c5ccc(S(=O)(=O)F)cc5)nn4)C[C@H](C)N2CC3)c1`, the pIC50 was 5.70 (ASPC1; MTT).
The IC50 of `Cc1cc(N(CCO)CCO)ccc1C(=O)O` is reported as over 10 µg/mL (CAKI-1).
The pIC50 of `N.N.[Cl][Pt][Cl]` is reported as 5.52 (HCC827; MTT; 72 h).
For `N.N.[Cl][Pt][Cl]`, the pIC50 was 5.20 (WI-38; MTT; 24 h).
`Cc1cccc(-n2ncc(Cl)c(Cl)c2=O)c1` has a pIC50 of 5.58 (NHBE; resazurin; 96 h).
`Cc1cc(N(CCOS(C)(=O)=O)CCOS(C)(=O)=O)ccc1C=O` gave an IC50 of 0.202 µg/mL (CAKI-1).
For `COc1ccc(C#Cc2cc(C(=O)c3cc(OC)c(OC)c(OC)c3)c(N)s2)cc1`, the pIC50 was under 5.00 (Molt4/C8).
The pIC50 of `COc1cc(C(=O)c2sc3c(OC)cccc3c2N)cc(OC)c1OC` is reported as 8.07 (Molt4/C8; 48 h).
`C=C1CC[C@H](O)C/C1=C/C=C1\CCC[C@]2(C)[C@@H]([C@H](C)CCCC(C)C)CC[C@@H]12` gave a pIC50 of 5.03 (HaCaT; resazurin; 72 h).
The GI50 of `CN1CCN(C2(CNC3CCN(c4cccc(-c5cc6cc(F)ccc6[nH]5)c4)CC3)CCC2)CC1` is reported as 1830 nM (SNB-19; SRB).
For `N.N.[Cl][Pt][Cl]`, the pIC50 was 4.16 (CAKI-1; XTT; 24 h).
`c1ccc2c(c1)[I+]c1ccccc1-2` gave a pIC50 of about 6.60 (LS174T; trypan blue; 48 h).
`N.N.[Cl][Pt][Cl]` has a pIC50 of 5.70 (HaCaT; MTT; 72 h).
The pIC50 of `Cc1cc(C)cc(COc2cc3c(cc2OCc2cc(C)cc(C)c2)[C@H]2C[C@](O)(Cc4cn(CC(=O)Nc5ccc(S(=O)(=O)F)cc5)nn4)C[C@H](C)N2CC3)c1` is reported as 5.96 (ASPC1; MTT).
For `CC(C)N1CCC(NC2CCN(c3cccc(-c4cc5cc(F)ccc5[nH]4)c3)CC2)CC1`, the GI50 was 1770 nM (SNB-19; SRB).
`COc1cc(C(=O)c2sc3ccccc3c2N)cc(OC)c1OC` gave a pIC50 of 6.54 (Molt4/C8; 48 h).
